# Screens: PubChem, several laboratories
# Sampled rows, rich in hits. Any-hit rate of the full collection: about 1.5%.
# VLA-4 inh = inhibition in a human VLA-4 binding assay; VLA-4 expressing cells, ligand binding flow cytometry; inhibition, % (about 7 µM as worked out from the volumes in the protocol); hit rate 0.2% among 330,000; AID 2557; in the data active = inhibition above about 50%
# Target sequence (P13612 whole entry, looked up): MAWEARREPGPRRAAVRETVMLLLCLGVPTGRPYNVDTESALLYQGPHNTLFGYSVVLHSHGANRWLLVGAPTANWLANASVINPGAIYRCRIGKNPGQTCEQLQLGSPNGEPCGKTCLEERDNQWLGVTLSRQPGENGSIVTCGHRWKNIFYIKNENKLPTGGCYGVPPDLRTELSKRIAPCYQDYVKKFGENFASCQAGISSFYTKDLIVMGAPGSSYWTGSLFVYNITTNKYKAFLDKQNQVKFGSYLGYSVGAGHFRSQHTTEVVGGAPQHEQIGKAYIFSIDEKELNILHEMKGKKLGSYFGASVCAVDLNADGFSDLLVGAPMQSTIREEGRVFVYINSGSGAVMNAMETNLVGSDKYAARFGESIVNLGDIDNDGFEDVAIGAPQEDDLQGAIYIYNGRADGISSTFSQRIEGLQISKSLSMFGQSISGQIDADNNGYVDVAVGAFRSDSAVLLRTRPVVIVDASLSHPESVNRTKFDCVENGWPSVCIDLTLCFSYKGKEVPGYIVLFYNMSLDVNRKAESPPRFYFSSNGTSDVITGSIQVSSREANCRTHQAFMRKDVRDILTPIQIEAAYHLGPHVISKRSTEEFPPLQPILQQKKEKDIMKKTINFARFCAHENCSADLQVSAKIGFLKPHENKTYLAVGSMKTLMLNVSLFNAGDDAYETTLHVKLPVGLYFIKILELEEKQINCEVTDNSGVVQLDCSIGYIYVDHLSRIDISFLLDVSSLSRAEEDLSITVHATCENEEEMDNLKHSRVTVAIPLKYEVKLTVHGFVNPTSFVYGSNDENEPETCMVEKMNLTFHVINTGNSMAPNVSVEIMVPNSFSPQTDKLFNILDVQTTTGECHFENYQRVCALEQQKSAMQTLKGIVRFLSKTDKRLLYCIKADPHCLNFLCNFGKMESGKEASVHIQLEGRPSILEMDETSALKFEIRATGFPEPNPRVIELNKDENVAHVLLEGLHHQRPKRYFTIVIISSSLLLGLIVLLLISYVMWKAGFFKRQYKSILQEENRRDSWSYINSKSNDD
# Myeloid diff 2 = compounds promoting myeloid differentiation; calls only at 10 µM; ER-HoxA9 myeloid progenitors, lysozyme-GFP differentiation, flow cytometry; hit rate 1% among 360,000; AID 624256;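 active = normalized GFP-positive differentiation at or above the plate's own cutoff, the solvent-only control mean plus 3 SD; inconclusive = no clear call, values can overlap the other calls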;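 also: cells exposed to compound for four days before flow analysis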
# Platelet DG rel = modulates dense granule release in human platelets. inhibition, %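 (compounds screened at 7.5 µM in platelet-rich plasma)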. human platelet-rich plasma, SFLLRN dense granule ATP release, luminescence. hit rate 0.22% among 300,000;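 active = mean replicate score, as percent of positive control, at or above 50; inconclusive = mean below 50 but at least one replicate at or above 50; inactive = mean and every replicate below 50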
# SENP1 FRET inh = inhibitors of human SENP1 SUMO protease catalytic domain; recombinant SENP1 catalytic domain, CyPet-SUMO1-YPet FRET cleavage; inhibition, % at 10 µM; hit rate 0.21% among 360,000; AID 624204;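 active = inhibition at least 30% at 10 µM, raw YFP signal under a set limit, fluorescence ratio 0.5 to 1.5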;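 also: 0% = enzyme with DMSO and 100% = no enzyme wells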
#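 Assay system – human recombinant His6-tagged SENP1 catalytic domain enzyme · Input – SENP1 enzyme, 20 pM final · Buffer or medium – Tris pH 8 buffer plus EDTA, NaCl, BME, BSA, NP40, catalase · Schedule – 50 min reaction at room temperature · Technique – FRET read of cyan and yellow fluorescence · Control set – no-enzyme wells low, DMSO-plus-enzyme wells high control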
# * hit, by the source's call; i = inactive; u = inconclusive; x = no result given; + = active, no number.
SMILES,VLA-4 inh,Myeloid diff 2,Platelet DG rel,SENP1 FRET inh
CC1CC(=O)NN=C1c1ccc(N)c([N+](=O)[O-])c1 (stereo not given),-21,i,61*,3
CCOc1ccc(Nc2nc3c(C)cccc3cc2C#N)cc1,-34,+,-13,-7
COCC#Cc1ccc2c(c1)O[C@@H](CN(C)C(=O)Nc1ccc(OC)cc1)[C@H](C)CN([C@H](C)CO)S2(=O)=O,x,i,x,2
CC1CCc2c(sc(NC(=O)C3c4ccccc4Oc4ccccc43)c2C(N)=O)C1 (stereo not given),5,i,13,-8
CCOC(=O)c1c(C)[nH]c(C)c1S(=O)(=O)NCCc1sccc1C,3,+,-10,-1
O=C(Nc1ccc(F)cc1)C1(S(=O)(=O)c2ccc(Cl)cc2)CC1,-8,i,5,2
Cn1c2ccccc2c2cnn(CC(=O)Nc3ccccc3Br)c(=O)c21,1,i,9,0
CC(=O)Nc1ccc(NS(=O)(=O)c2cc([N+](=O)[O-])ccc2C)cc1,55*,i,-1,0
CCOC(=O)c1c(NC(=O)COC)sc2c1CCCC2,2,i,7,-4
CC(=O)Oc1cc(O)c2c(=O)c(OC(C)=O)c(-c3ccc(OC(C)=O)c(OC(C)=O)c3)oc2c1,-14,i,17,51*
Cc1occc1C(=O)N/N=C/c1ccc2c(c1)OCO2,6,i,126*,1
COc1ccc(-c2cc(=O)oc3c(C)c(OC(C)C(=O)Nc4ccc(CN5CCOCC5)cc4)ccc23)cc1 (stereo not given),14,+,10,-1
Cc1ccccc1N=CC1=C(O)c2ccccc2C1=O,-3,i,58*,3
CC(C)OCCCn1c(=N)c(C(N)=S)cc2c(=O)n3ccccc3nc21,-33,+,7,-22
CCOc1ccc(N(CC(=O)NCCc2ccccc2)C(=O)CCC(=O)Nc2cc(C)ccn2)cc1,-5,+,-2,3
CCC/C=C/c1ccc(CN2C(CC(C)C)C(=O)N(Cc3cn(CCC4OCCO4)nn3)CCS2(=O)=O)cc1 (stereo not given),x,i,x,2
NC(=O)c1ccc2c(c1)S(=O)(=O)c1ccccc1C2=O,3,i,-8,0
Cn1c(=O)c2ccccc2n(Cc2ccccc2F)c1=O,10,i,-3,0
O=c1c2ccc([N+](=O)[O-])cc2ncn1CCOc1ccccc1,-8,+,-4,-69
COc1ccc(C2=NOC(Cn3nc(C(=O)NCc4cccs4)cc3-c3ccccc3)C2)cc1 (stereo not given),-4,i,-1,1
COc1cccc(N(CC(=O)NC2CCCC2)C(=O)CCC(=O)Nc2cc(C)on2)c1,34,+,1,0
O=S(=O)(c1cccc2ccccc12)N1CCC2CC1c1cc(-c3ccc4c(c3)OCO4)ccc12 (stereo not given),x,i,x,3
COc1cccc(-c2c(-c3cc(OC)cc(OC)c3)n(C)c3ccc(-c4cnc(N5CCOCC5)nc4)cc23)c1,13,+,x,0
CC(C)COC(=O)COc1cc(Cl)c(Cl)cc1Cl,11,x,x,x
COc1cc(CCCN2C(=S)NC[C@@H]2Cc2ccccc2)cc(OC)c1OC,3,i,-3,2
SMILES,VLA-4 inh,Myeloid diff 2,Platelet DG rel,SENP1 FRET inh
CCCCN1Cc2c(nc3cc(-c4ccco4)[nH]n3c2=O)C1=O,8,i,-1,-38
O=C(CNC(=O)c1cccc(OC(F)F)c1)OCc1cc(=O)n2cc(Br)ccc2n1,0,i,0,0
Cc1cccc2cc3c(N)c(C(=O)N4CCc5ccccc54)sc3nc12,-170,+,-7,23
Cc1ccc(N(C)C(=O)c2cc(S(=O)(=O)N3CCc4ccccc43)cn2C)cc1,-2,i,10,2
C=CCN1C(=O)/C(=C2/Sc3ccc(OC)cc3N2C)SC1=NCc1ccccc1,10,i,-1,-34
Cc1cc(C)n(CC(C)NCc2cn[nH]c2-c2ccc(C)c(C)c2)n1 (stereo not given),16,+,7,-1
CC[C@]12c3[nH]c4ccccc4c3CCN1C(=O)C(CC(=O)NCCCn1ccnc1)C[C@@H]2C(=O)N1CCN(C(=O)C2CC2)CC1 (stereo not given in full),45,+,x,-1
COc1ccc(C)cc1N(C(=O)c1ccco1)C(C(=O)NC1CCCC1)c1ccc(N2CCOCC2)cc1 (stereo not given),-9,+,-4,2
COc1ccc2[nH]c(C)c(CCN(Cc3cccs3)C(=S)Nc3ccc(F)cc3)c2c1,-33,+,15,49
Cc1[nH]c(=O)[nH]c(=O)c1/C=N/NC(=O)CCNC(=O)OC(C)(C)C,5,i,77*,1
CCc1ccc(C(=O)COC(=O)CNC(=O)c2ccco2)cc1,-2,i,51*,2
CSCCC(NC(=O)c1ccccc1Cl)C(=O)N1CC(C)OC(C)C1 (stereo not given),17,i,x,1
COc1ccc(C2=C3C(=O)OCC3Cc3ncn(Cc4ccccc4)c32)cc1 (stereo not given),9,i,x,0
Cc1c(S(=O)(=O)c2ccccn2)c(N)n(Cc2ccccc2Cl)c1C,-10,+,13,-31
COc1cc(OC)cc(C(=O)N2CCC(C(=O)NCCc3ccccc3)CC2)c1,5,i,-1,2
CCC(c1nnc(SCC(=O)Nc2cc(C)on2)o1)N(C)C (stereo not given),-7,i,x,0
COc1ccc(OCCn2c(=N)n(CCO)c3ccccc32)cc1,7,i,3,1
CSCCC(NC(=O)COc1ccccc1)C(=O)OCC(=O)c1ccccc1 (stereo not given),-3,i,5,2
Oc1c(C(c2cccs2)N2CCOCC2)sc2ncnn12 (stereo not given),-23,i,55*,0
C=CCNC(=S)/N=c1/ccccn1C,-3,i,11,-2
COc1ccccc1CC(=O)NNC(=O)c1ccco1,13,x,9,-1
Cc1nn(-c2nc3ccccc3[nH]2)c(=O)c2ccccc12,27,i,81*,0
COC(=O)c1sc(NC(=O)c2ccoc2C)nc1C,x,i,57*,-1
Cc1cc(C)nc(Nc2ncc(O)n2-c2ccc(C)c(C)c2)n1,-45,i,1,1
CS(=O)(=O)Nc1ccccc1C(=O)Nc1ccc2c(c1)OCCO2,5,+,-3,1
SMILES,VLA-4 inh,Myeloid diff 2,Platelet DG rel,SENP1 FRET inh
CCCCN(CC(O)COc1cccc(C)c1)CC(O)COc1cccc(C)c1 (stereo not given),4,i,2,-1
CCN(CC)c1ccc(/C=C/C(=O)c2cccnc2)cc1,50*,i,1,2
CCCn1cnc2c(N)c(C)c(C)cc21,0,i,-3,1
CCn1c(SCC(=O)N2CCOCC2)nc2c([nH]c3ccccc32)c1=O,8,u,-29,-1
CCOC(=O)N1CCC(N2C(=O)c3ccccc3C2Nc2cc(Cl)c(OC)cc2OC)CC1 (stereo not given),0,i,0,2
COc1ccc(CN2CCCC(C(=O)c3cccc(C(F)(F)F)c3)C2)cc1O (stereo not given),-4,i,1,0
CCCn1c(SCC(=O)c2c[nH]c3ccccc23)nnc1-c1ccncc1,0,+,-7,-16
CCC(C(=O)Nc1ncn[nH]1)(C(F)(F)F)C(F)(F)F,10,+,-4,1
